SR-BI DiI-HDL act – SR-BI HDL lipid transfer activation; CHO ldlA[mSR-BI] cells, DiI-HDL uptake fluorescence, 3 h; 100 = double the neutral-control signal; activation, % at 12.5 µM; 0.096% of 320,000 active; AID 504775;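 active = mean replicate activation of at least 60% and every replicate at or above 60%; inconclusive = mean or all-replicate condition met, but not both; inactive = mean below 60% and not all replicates reaching 60%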
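Material – SR-BI-overexpressing, LDLR-lacking CHO cells · Medium – BSA-supplemented, HEPES-buffered Ham's F12, pH 7.4 · Doses – single concentration · Times – compound with DiI-HDL co-incubation, 3 h at 37 °C · Measured by – bottom-read fluorescence, 550/595 nm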
SR-BI DiI inh – mouse SR-BI HDL lipid transfer inhibition; 0.96% of 320,000 active; inhibition, % at 12.5 µM; ldlA[mSR-BI] CHO cells, DiI-HDL uptake fluorescence, 3 h; Q61009; AID 488896;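 active = mean replicate inhibition of at least 70% and a set share of replicates each scoring 70 or more; inconclusive = meets just one of the two criteria; inactive = fails both criteria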
Neddylation inh – cullin neddylation inhibition; P61081+Q13564; TR-FRET cullin neddylation, biochemical; inhibition, % at 25 µM; 0.58% of 360,000 active; AID 651699; in the data active = inhibition above about 36%
UBC13 inh – human UBC13 polyubiquitination inhibition | P61088 | UBC13 polyubiquitin chain formation, TR-FRET | inhibition, % at 20 µM | 0.47% of 330,000 active | AID 485273; in the data active = inhibition above about 45%, passing the limit was not always enough; inconclusive = no clear call, values can overlap the other calls
Target sequence (P61088 whole entry, looked up): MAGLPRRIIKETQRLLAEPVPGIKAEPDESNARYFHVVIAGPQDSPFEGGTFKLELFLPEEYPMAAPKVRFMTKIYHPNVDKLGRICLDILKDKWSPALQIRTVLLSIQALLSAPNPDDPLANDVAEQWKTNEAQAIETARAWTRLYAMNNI
Casp3 counter – inhibits human caspase-3 in UBC13 counter-screen | shares compounds with UBC13 inh | Recombinant caspase-3, Caspase-Glo 3/7 luminescence, 60 min | inhibition, % at 20 µM | 4% of 1,400 active | AID 488856;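 active = mean inhibition across replicates above about 26%, limit read from the data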
Target sequence (P42574 whole entry, looked up): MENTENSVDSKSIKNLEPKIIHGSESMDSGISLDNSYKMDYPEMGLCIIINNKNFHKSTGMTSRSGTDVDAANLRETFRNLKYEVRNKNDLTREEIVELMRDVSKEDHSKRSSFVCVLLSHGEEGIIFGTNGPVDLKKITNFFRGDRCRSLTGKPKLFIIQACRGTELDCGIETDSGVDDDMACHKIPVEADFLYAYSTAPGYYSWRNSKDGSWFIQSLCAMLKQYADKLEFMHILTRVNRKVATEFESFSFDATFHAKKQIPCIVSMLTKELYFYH
UBC13 conf – confirmation of human UBC13 polyubiquitin inhibitors | shares compounds with UBC13 inh | UBC13 polyubiquitination, TR-FRET, biochemical | inhibition, % at 10 µM | 68% of 1,400 active | AID 488859; in the data active = inhibition above about 45%; inconclusive = no clear call, values can overlap the other calls
Of the large screens only hits and unclear results are named; the others gave an inactive call (follow-up assays come after a bar, where shown). Shown are actives, neighbours in structure and some others; about 1.9% of the full set was active somewhere.

CC1CCCCC1NC(=O)Cn1cnc2sccc2c1=O (stereo not given)	none
Oc1ccc(C2=NN(c3ccccc3)C(c3ccc(F)cc3)C2)cc1 (stereo not given)	none (not shown: Neddylation inh)
COC(=O)C1=C(C)N(Cc2ccccc2)C(=NCc2cc(OC)c(OC)c(OC)c2)N[C@H]1c1cccc(F)c1	none
Cc1ccc(N(C(=O)c2snc(C(N)=O)c2N)C(C(=O)NC2CCCC2)c2ccco2)cc1 (stereo not given)	UBC13 inh 80.0 (no result: SR-BI DiI-HDL act, SR-BI DiI inh) | Casp3 counter inactive | UBC13 conf 91.9
Cn1c(=O)c2c(ncn2Cc2cccc(Cl)c2)n(C)c1=O	UBC13 inh 74.3 | Casp3 counter inactive | UBC13 conf 74.9
COc1ccc(C(CNC(=O)c2cc3c(s2)CCC(C)C3)N2CCCC2)cc1 (stereo not given)	UBC13 inh 59 | Casp3 counter inactive | UBC13 conf inactive
C[C@H]1CN([C@@H](C)CO)C(=O)CCCn2nncc2CO[C@H]1CN(C)S(=O)(=O)c1ccc2c(c1)OCCCO2	none (no result: SR-BI DiI-HDL act, SR-BI DiI inh, UBC13 inh)
CC(=O)Nc1ccc(CN(C)c2c(C)nc3ccc(C(=O)N(C)Cc4ccccc4)cn23)cc1	none (no result: SR-BI DiI-HDL act, SR-BI DiI inh, UBC13 inh)
CCOc1ccc(-c2[nH]ncc2Oc2cccc(OC)c2)c(O)c1	UBC13 inh 63.2 | Casp3 counter inactive | UBC13 conf 60.5
CCc1ccc(N(C(=O)c2snc(C(N)=O)c2N)C(C(=O)NCC2CCCO2)c2ccco2)cc1 (stereo not given)	UBC13 inh 61.0 | Casp3 counter inactive | UBC13 conf 58.7
CC(=O)c1nc(-c2ccccc2)sc1C	none
Cc1cc(Nc2ccc(Cl)cc2)nc(NCc2ccccc2)n1	UBC13 inh 72 (not shown: Neddylation inh) | Casp3 counter inactive | UBC13 conf 84
COc1ccc(OCc2nc3c4cc(OC)c(OC)cc4nc(=S)n3[nH]2)cc1	UBC13 inh 59 | Casp3 counter inactive | UBC13 conf inactive
O=C(CCNC(=O)Cn1ccc2ccccc2c1=O)NCCN1CCN(c2cccc(Cl)c2)CC1	UBC13 inh 100.7 | Casp3 counter inactive | UBC13 conf 104.4
Cc1ccccc1OCC(O)CN1CCN(CCN2C(=O)c3cccc4cccc(c34)C2=O)CC1 (stereo not given)	UBC13 inh 50 | Casp3 counter inactive | UBC13 conf 76
CCNc1ncnc2c1cnn2C1CCCCO1 (stereo not given)	none (no result: UBC13 inh)
O=C(O)c1ccc(-n2nc(C(F)(F)F)c3c2CCCC3)cc1	none
CCCCCC(=O)Nc1nc(C)c(-c2csc(Nc3ccccc3OC)n2)s1	none
CCNC(=S)N=Nc1c(O)[nH]c2ccc([N+](=O)[O-])cc12	UBC13 inh 45 | Casp3 counter inactive | UBC13 conf 60
O=C(Nc1nnc([C@H]2C[C@H](O)[C@@H](CO)O2)s1)c1ccc(Oc2ccccc2)cc1	none (no result: SR-BI DiI-HDL act, SR-BI DiI inh, UBC13 inh)
COc1c(N)c2c(c([N+](=O)[O-])c1OC)C(=O)OC2	none (no result: UBC13 inh)
CNC[C@@H](CC1CCCCC1)NC[C@H](CC(C)C)NCCc1cccc(C(F)(F)F)c1	UBC13 inh 92.1 | Casp3 counter inactive | UBC13 conf 80.2
NC(=O)c1nsc(C(=O)N(c2ccccc2)C(C(=O)NC2CCCC2)c2ccc3ncccc3c2)c1N (stereo not given)	none (not shown: SR-BI DiI-HDL act, SR-BI DiI inh, Neddylation inh)
CCN(C(=O)COC(=O)/C=C/c1c(C)nn(-c2ccccc2)c1C)c1c(N)n(Cc2ccccc2)c(=O)[nH]c1=O	none (no result: UBC13 inh)
O=C1/C(=C/C=C/c2ccco2)SC(=S)N1NS(=O)(=O)c1ccccc1	UBC13 inh 51 | Casp3 counter inactive | UBC13 conf inactive
CC(C)N1CCN(Cc2cc3ccccc3[nH]2)CC1CCO (stereo not given)	none
COc1ccc(CCN2CCC(Nc3nc4ccccc4n3Cc3ccc(F)cc3)CC2)cc1	UBC13 inh 48 | Casp3 counter inactive | UBC13 conf inactive
COC(=O)CSc1ncnc2c1sc1nc(-c3ccco3)c3c(c12)CC(C)(C)OC3	none (no result: SR-BI DiI-HDL act, SR-BI DiI inh, Neddylation inh)

From PubChem
